Compounds with a hit are over-represented: about 5.9% of the library has one in this group of screens.
T cruzi growth-1 = inhibitors of T. cruzi proliferation | T. cruzi beta-gal in NIH3T3, GalScreen luminescence, 90 h | inhibition, % at 8.34 µM | 77,000 tested, 5.9% active | AID 624255;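 active = mean inhibition above about 93%, with at least 55% of replicates each passing it, limit read from the data, passing the limit was not always enough; inconclusive = only one of those two conditions holds; inactive = neither condition holds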
Pf Dd2 inh = blocks growth of Plasmodium falciparum Dd2 parasites; activity change, % at 10 µM; P. falciparum Dd2 growth, SYBR Green, 72 h; stronger effect = lower value; 94,000 tested, 2.3% active; in the data active = activity change below about -80%; inconclusive = no clear call, values can overlap the other calls
IDH1 mut inh = IDH1 R132H (human) inhibition; O75874; IDH1 R132H reductase, diaphorase/resazurin fluorescence, 60 min; inhibition, % at 10 µM; 70,000 tested, 0.18% active; in the data active = inhibition above about 34%; inconclusive = no clear call, values can overlap the other calls; inactive = below about 11%
Target sequence (O75874 whole entry R132H): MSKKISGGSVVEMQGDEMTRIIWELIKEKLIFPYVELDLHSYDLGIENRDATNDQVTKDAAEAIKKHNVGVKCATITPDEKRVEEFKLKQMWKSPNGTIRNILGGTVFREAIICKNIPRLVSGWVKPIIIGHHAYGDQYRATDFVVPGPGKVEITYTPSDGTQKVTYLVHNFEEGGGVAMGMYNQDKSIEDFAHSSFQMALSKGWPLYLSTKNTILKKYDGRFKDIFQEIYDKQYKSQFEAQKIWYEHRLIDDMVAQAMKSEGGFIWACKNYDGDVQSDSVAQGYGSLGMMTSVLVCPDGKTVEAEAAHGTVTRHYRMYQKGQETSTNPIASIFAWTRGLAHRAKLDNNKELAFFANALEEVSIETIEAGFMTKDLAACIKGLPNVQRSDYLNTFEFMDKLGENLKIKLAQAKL
KDM4C inh = KDM4C (human) demethylase inhibition; Q9H3R0; inhibition, % at 12.5 µM; GST-KDM4C 2-372, H3K9me3 peptide, LANCE TR-FRET; 96,000 tested, 0.15% active;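 active = mean replicate inhibition above about 25%, with at least 55% of replicates also reaching it, limit read from the data, passing the limit was not always enough; inconclusive = only one of those two conditions met; inactive = neither condition met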
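System – N-terminal GST-fused human GASC-1 (KDM4C) fragment, residues 2-372 · Input – enzyme final amount 10 nM · Technique – LANCE TR-FRET, Eu antibody, ULight-streptavidin, EDTA, ex 340 nm, em 618/671 nm · Medium – HEPES buffer, pH 7.5, plus ascorbate · Incubation – enzyme reaction 30 min, then detection 60 min, both room temperature · Reagent – H3K9me3 peptide with Fe(II)/2OG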
T cruzi growth-2 = Trypanosoma cruzi proliferation inhibition. shares compounds with T cruzi growth-1. T. cruzi beta-gal in NIH3T3, GalScreen luminescence, 90 h. inhibition, % at 8.35 µM. 5,600 tested, 72% active;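 active = mean replicate inhibition above about 95% and at least 55% of replicates individually reaching it, limit read from the data; inconclusive = only one of the two criteria is met; inactive = neither criterion is met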
T cruzi growth-3 = inhibitors of T. cruzi proliferation | shares compounds with T cruzi growth-1 | T. cruzi beta-gal in NIH3T3, GalScreen luminescence, 90 h | inhibition, % at 2.09 µM | 5,600 tested, 21% active;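 active = mean inhibition above about 95%, with at least 55% of replicates also reaching it, limit read from the data; inconclusive = meets just one of the two conditions; inactive = meets neither condition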
NIH3T3 tox = NIH/3T3 (mouse) viability loss. NIH/3T3 viability, CellTiter-Glo ATP luminescence, 90 h. cytotoxicity (signal decrease), % at 8.35 µM. shares compounds with T cruzi growth-1. 5,600 tested, 14% active. AID 651742;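 active = mean signal decrease across replicates above about 35% based on untreated-well scatter, with enough replicates individually passing, limit read from the data; inconclusive = no rule stated though some were filed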
NIH3T3 tox 2 = cytotoxicity in mouse NIH/3T3 fibroblasts. NIH/3T3 viability, CellTiter-Glo ATP luminescence, 90 h. AID 651744. inhibition, % at 24.9 µM. 5,600 tested, 56% active. shares compounds with T cruzi growth-1;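 active = mean loss of cell viability signal at or above a set limit, and enough replicates individually reaching it; inconclusive = meets only the mean limit or only the replicate share; inactive = meets neither condition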
Numbers stand for hits.

How did OC[C@@H]1[C@H](c2ccc(-c3cccc(F)c3)cc2)[C@@H]2CN(CCC(F)(F)F)CCCCN12 do in these assays?
T cruzi growth-1: inactive; Pf Dd2 inh: inactive; KDM4C inh: inactive

Results for COc1cccc(NC(=O)N(C)C[C@@H]2Oc3cc(C#Cc4ccc(F)cc4)ccc3S(=O)(=O)N([C@H](C)CO)C[C@@H]2C)c1 ?
T cruzi growth-1: 117; Pf Dd2 inh: -90; IDH1 mut inh: inactive; KDM4C inh: inactive; T cruzi growth-2: 99; T cruzi growth-3: 111; NIH3T3 tox: 50; NIH3T3 tox 2: 38

Results for COc1ccc(S(=O)(=O)N(C)C[C@H]2OCCCC[C@@H](C)Oc3ccc(N(C)C)cc3C(=O)N([C@H](C)CO)C[C@H]2C)cc1 ?
T cruzi growth-1: 117; Pf Dd2 inh: inactive; IDH1 mut inh: inactive; KDM4C inh: inactive; T cruzi growth-2: inactive; T cruzi growth-3: inactive; NIH3T3 tox: inactive; NIH3T3 tox 2: inactive

What do the screens show for `O=C(C[C@@H]1CC[C@@H]2[C@H](COC[C@@H](O)CN2S(=O)(=O)c2cccc(Cl)c2)O1)Nc1ccc(-c2ccccc2)cc1`?
T cruzi growth-1: 108; Pf Dd2 inh: inactive; KDM4C inh: inactive; T cruzi growth-2: 98; T cruzi growth-3: inconclusive; NIH3T3 tox: inactive; NIH3T3 tox 2: 70

Results for C[C@@H]1CN([C@@H](C)CO)C(=O)c2cc(C3=CCCCC3)cnc2O[C@H]1CN(C)C(=O)Cc1ccccc1 ?
T cruzi growth-1: inconclusive; Pf Dd2 inh: inactive; IDH1 mut inh: inactive; KDM4C inh: inactive; T cruzi growth-2: inactive; T cruzi growth-3: inactive; NIH3T3 tox: inactive; NIH3T3 tox 2: 64.4

Results for C/C=C/c1ccc([C@H]2[C@@H](CNC(=O)C3CC3)N(C(=O)NCCC)[C@H]2CO)cc1 ?
T cruzi growth-1: 97; Pf Dd2 inh: inactive; KDM4C inh: inactive; T cruzi growth-2: inactive; T cruzi growth-3: inactive; NIH3T3 tox: inactive; NIH3T3 tox 2: inactive

How did COc1ccc(Cl)cc1NC(=O)CN(c1cc([N+](=O)[O-])ccc1C)S(C)(=O)=O do in these assays?
IDH1 mut inh: inactive

What do the screens show for `Cc1ccc(S(=O)(=O)NCC(=O)Nc2ccc(C(N)=O)cc2)cc1`?
IDH1 mut inh: inactive

What do the screens show for `O=C(C[C@@H]1CC[C@H]2[C@@H](COC[C@H](O)CN2Cc2ccc(Oc3ccccc3)cc2)O1)N1CCOCC1`?
T cruzi growth-1: inactive; Pf Dd2 inh: inactive; KDM4C inh: inactive

Results for Cc1ccc(S(=O)(=O)N(C)C[C@@H]2OCCCC[C@@H](C)Oc3ccc(NC(=O)Nc4ccccc4)cc3C(=O)N([C@@H](C)CO)C[C@H]2C)cc1 ?
T cruzi growth-1: inactive; Pf Dd2 inh: inactive; KDM4C inh: inactive

What do the screens show for `N=c1c2cnn(-c3ccccc3)c2ncn1/N=C/c1ccc(Cl)cc1`?
IDH1 mut inh: inactive

What do the screens show for `C[C@H](CO)N1C[C@H](C)[C@H](CN(C)C(=O)c2ccc(F)cc2)Oc2cc(-c3cccc(C#N)c3)ccc2S1(=O)=O`?
T cruzi growth-1: 103.7; Pf Dd2 inh: inactive; IDH1 mut inh: inactive; KDM4C inh: inactive; T cruzi growth-2: inactive; T cruzi growth-3: inactive; NIH3T3 tox: inactive; NIH3T3 tox 2: 64.0

How did N#Cc1cccc(-c2ccc3c(c2)[C@H]2[C@H](CCN2C(=O)c2ccncc2)[C@H](CO)N3)c1 do in these assays?
T cruzi growth-1: 117.9; Pf Dd2 inh: -80.2; KDM4C inh: inactive; T cruzi growth-2: inactive; T cruzi growth-3: inactive; NIH3T3 tox: inactive; NIH3T3 tox 2: inactive

What do the screens show for `COc1ccc(NC(=O)N2CCCCN3[C@H](C2)[C@@H](c2ccc(C#Cc4ccccn4)cc2)[C@@H]3CO)cc1`?
T cruzi growth-1: 103.1; Pf Dd2 inh: inactive; KDM4C inh: inactive; T cruzi growth-2: 102.7; T cruzi growth-3: inactive; NIH3T3 tox: inactive; NIH3T3 tox 2: 37.5

What do the screens show for `Cc1ccc([N+](=O)[O-])cc1NC(=O)CN(C)S(=O)(=O)c1ccc(Br)cc1`?
IDH1 mut inh: inactive
